Series [1] is described as follows: Growth inhibition of mouse Hepa-1c1c7 cells by crystal violet staining. The format is cell-based. As to conditions: for IC50: Mus musculus, Hepa-1c1c7; for Activity: mouse, hepa-1c1c7; call rule not given here. The procedure, abridged: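 Hepa 1c1c7 cells seeded at 4000 cells/mL and grown 24 h at 37 °C, then medium changed. Compounds added in 10% DMSO, serially diluted over 0.15-20 µg/mL, and exposed 48 h. Viability read by crystal violet staining at 595 nm. IC50 taken as the half-maximal inhibitory concentration of cell viability.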

Series [2] is described as follows: Chemoprevention index, ratio of IC50 for mouse Hepa-1c1c7 cells to drug level required to double specific quinone reductase activity in mouse Hepa-1c1c7 cells. The format is functional. The method, boiled down: (§1)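 Hepa 1c1c7 cells seeded at 4000 cells/mL, grown 24 h at 37 °C under CO2, then medium changed. Compounds added in 10% DMSO, serially diluted over 0.15-20 µg/mL, and incubated a further 48 h. QR measured as NADPH-dependent, menadiol-mediated MTT reduction to formazan. Protein by crystal violet at 595 nm in duplicate plates. Specific activity expressed relative to solvent control. CD = concentration giving 2-fold activity, CQ = 4-fold. CI = IC50/CD or IC50/CQ.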

The nature of series [3]: Chemoprevention index, ratio of IC50 for mouse Hepa-1c1c7 cells to drug level required to induce 4-fold increase in quinone reductase activity in mouse Hepa-1c1c7 cells. The format is functional. The method, boiled down: as §1

32 molecules from ChEMBL document CHEMBL1148136, “Induction of quinone reductase by withanolides” (J Nat Prod, 2002) can be followed below.

In general, IC50 refers to the concentration needed to halve the response being measured. On to `CC1=C(C)C(=O)O[C@@H](/C(C)=C2\[C@H](O)C[C@H]3[C@@H]4[C@@H]5O[C@@H]5[C@@]5(O)CC=CC(=O)[C@]5(C)[C@H]4CC[C@]23C)C1` [EXODECONOLIDE B], for which the IC50 in series [1] is greater than 42.7 µM. Besides, the Ratio in series [2] is on record as greater than 2.6.

`CC1=C(C)C(=O)O[C@@H]([C@](C)(O)[C@H]2CC[C@H]3[C@@H]4[C@@H]5O[C@@H]5[C@@]5(O)CC=CC(=O)[C@]5(C)[C@H]4CC[C@]23C)C1` [WITHANOLIDE A] had an IC50 in series [1] greater than 42.5 µM.

Regarding `CC1=C(CO)C(=O)O[C@@H]([C@@H](C)[C@H]2CC[C@H]3[C@@H]4C[C@H]5O[C@]56CC=CC(=O)[C@]6(C)[C@H]4CC[C@]23C)C1` [JABOROSALACTONE A], in series [1], half-maximal inhibition (IC50) was put at 1.83 µM. The Ratio in series [2] is reported as 6.3; in series [3], 2.7.

Molecule `CO[C@@H]1O[C@@](C)([C@H]2CC(C)=C(C)C(=O)O2)[C@H]2CC[C@H]3[C@@H]4CC=C5[C@@H](O)C=CC(=O)[C@]5(C)[C@H]4CC[C@]123` [WITHAPHYSALIN H] returned an IC50 in series [1] of 5.21 µM. In series [2], the Ratio was 10.

In turn, `C[C@@H](c1ccc2c(c1)CC[C@H]1[C@H]2C[C@@H]2O[C@@]23CC=CC(=O)[C@]13C)[C@@H]1C[C@@H]2O[C@@H]2[C@H](O)O1` [SALPICHROLIDE A] gave an IC50 in series [1] greater than 42.9 µM. Also, in series [2], the Ratio was greater than 4.

With `CC(=O)O[C@H]1C=CC(=O)[C@]2(C)[C@H]3CC[C@]45C(=O)O[C@@](C)([C@H]6CC(C)=C(C)C(=O)O6)[C@H]4CC[C@H]5[C@@H]3C[C@H]3O[C@]132`, the IC50 in series [1] was determined as 0.57 µM. Moreover, the Ratio in series [2] and in series [3] was greater than 2 in each case.

In series [1], `CC1=C(C)C(=O)O[C@@H]([C@@H](C)[C@@]2(O)CC[C@H]3[C@@H]4C[C@H]5O[C@]56CCCC(=O)[C@]6(CO)[C@H]4CC[C@@]32C)C1` [JABOROSALACTONE O] showed an IC50 greater than 42.3 µM. Besides, in series [2], the Ratio is on record as greater than 27.8.

In turn, `CC1=C(C)C(=O)O[C@@H]([C@]2(C)OC(=O)[C@]34CC[C@H]5[C@@H](CC=C6[C@@H](O)C=CC(=O)[C@@]65C)[C@@H]3CC[C@H]24)C1` [WITHAPHYSALIN J] had an IC50 in series [1] of 11 µM. The Ratio in series [2] is listed as 28.1.

For the molecule `CC1=C(C)C(=O)O[C@@H](/C(C)=C2\[C@@H](O)C[C@H]3[C@@H]4[C@@H]5O[C@@H]5[C@@]5(O)CC=CC(=O)[C@]5(C)[C@H]4CC[C@]23C)C1` [EXODECONOLIDE A], the half-inhibitory concentration (IC50) in series [1] was greater than 42.7 µM. Moreover, the Ratio in series [2] was greater than 2.7.

Consider `CC(=O)O[C@H]1C=CC(=O)[C@@]2(C)C1=C[C@H](OC(C)=O)[C@@H]1[C@@H]2CC[C@]2(C)[C@@H]([C@@](C)(O)[C@H]3CC(C)=C(C)C(=O)O3)CC[C@@H]12`, for which 0.81 µM corresponded to half-maximal inhibition in series [1] (IC50). Also, the Ratio in series [2] was greater than 3.

In series [1], `C[C@@H](c1cc(O)c2c(c1)CC[C@H]1[C@H]2C[C@@H]2O[C@@]23CC=CC(=O)[C@]13C)[C@@H]1C[C@@H]2O[C@@H]2[C@H](O)O1` [SALPICHROLIDE G] had an IC50 greater than 42.9 µM. Further, the Ratio in series [2] is reported as greater than 3.7.

The molecule `CC(=O)C1=CC[C@H]2[C@@H]3[C@@H]4O[C@@H]4[C@@]4(O)CC=CC(=O)[C@]4(C)[C@H]3CC[C@]12C` came in with an IC50 in series [1] greater than 58.4 µM. In series [2], the Ratio is listed as greater than 1.7.

In series [1], `CO[C@H]1O[C@@](C)([C@H]2CC(C)=C(C)C(=O)O2)[C@H]2CC[C@H]3[C@@H]4CC=C5[C@@H](O)C=CC(=O)[C@]5(C)[C@H]4CC[C@]123` [WITHAPHYSALIN I] gave an IC50 of 5.27 µM. In series [2], the Ratio worked out at 5.1.

In turn, `CC(=O)O[C@H]1C=CC(=O)[C@]2(C)[C@H]3CC[C@]45C(=O)O[C@@](C)([C@H]6C[C@H](C)[C@@H](C)C(=O)O6)[C@H]4CC[C@H]5[C@@H]3C[C@H]3O[C@]132` displayed a concentration for half-maximal inhibition (IC50) in series [1] of 0.42 µM. Further, the Ratio in series [2] and in series [3] was greater than 1.5 throughout.

As for `CC1=C(C)C(=O)O[C@@H]([C@@H](C)[C@@]2(O)CC[C@H]3[C@@H]4[C@@H]5O[C@@H]5[C@@]5(O)CC=CC(=O)[C@]5(C)[C@H]4CC[C@@]32C)C1` [WITHANONE], the Activity entry in series [1] was “Not Active”.

Turning to `CC1=C(C)C(=O)O[C@@H]([C@]2(C)OC(O)[C@]34CC[C@H]5[C@@H](C[C@H]6O[C@]67[C@@H](O)C=CC(=O)[C@]57C)[C@@H]3CC[C@H]24)C1` (some centres not stated) [WITHAPHYSALIN F], in series [1], the IC50 stood at 4.15 µM.

In series [1], `CO[C@]12CC=CC(=O)[C@]1(C)[C@H]1C[C@@]3(O)[C@@]4(C)[C@@H](CC[C@@]4(O)[C@H](C)[C@@H](O)[C@]34OC(=O)C(C)=C4C)[C@@H]1C[C@H]2O` [JABOROSALACTONE 12] registered an IC50 greater than 39 µM. Besides, the Ratio in series [2] is reported as greater than 4.2.

Consider `CC1=C(C)C(=O)O[C@@H]([C@](C)(O)[C@H]2CC[C@H]3[C@@H]4C[C@H]5O[C@]56[C@@H](O)C=CC(=O)[C@]6(C)[C@H]4CC[C@]23CO)C1`, for which the half-inhibitory concentration (IC50) in series [1] was found to be 1.93 µM. Moreover, the Ratio in series [2] is 7.2; in series [3], 3.5.

As to `CC1=C(C)C(=O)O[C@@H]([C@@H](C)[C@@]2(O)CC[C@H]3[C@@H]4C[C@H]5O[C@]56CC=CC(=O)[C@]6(CO)[C@H]4CC[C@@]32C)C1` [JABOROSALACTONE L], the Activity entry in series [1] is recorded as “Not Active”.

`C[C@H]1C[C@H]([C@](C)(O)[C@H]2CC[C@H]3[C@@H]4C[C@H]5O[C@]56[C@@H](O)C=CC(=O)[C@]6(C)[C@H]4CC[C@]23C)OC(=O)[C@@H]1C` came in with a half-maximal inhibitory concentration (IC50) in series [1] of 5.5 µM. Moreover, the Ratio in series [2] is 7.8; in series [3], 1.4.

Turning to `CC1=C(C)[C@H]([C@H]2O[C@@]3(O)C[C@H]4[C@@H](C[C@H]5O[C@]56CC=CC(=O)[C@]46C)[C@@H]4CC[C@@](O)([C@@H]2C)[C@]43C)OC1=O` [TRECHONOLIDE A], the IC50 in series [1] was found to be 7.74 µM. Further, the figures for the Ratio in series [2] and in series [3] were 28.7 and 6.1, respectively.

In the case of `CC1=C(C)C(=O)O[C@@H]([C@@H](C)[C@H]2CC[C@H]3[C@@H]4[C@@H]5O[C@@H]5[C@@]5(O)CC=CC(=O)[C@]5(C)[C@H]4C[C@H](O)[C@]23C)C1` [WITHAFEROXOLIDE], in series [1], the concentration for half-maximal inhibition (IC50) was greater than 42.5 µM. Moreover, the Ratio in series [2] is greater than 2.9.

As to `CO[C@@H]1O[C@@](C)([C@H]2CC(C)=C(C)C(=O)O2)[C@H]2CC[C@H]3[C@@H]4CC=C5C(=O)C=CC(=O)[C@]5(C)[C@H]4CC[C@]123` [WITHAPHYSALIN K], the IC50 in series [1] was determined as 7.29 µM.

The molecule `CO[C@H]1O[C@@](C)([C@H]2CC(C)=C(C)C(=O)O2)[C@H]2CC[C@H]3[C@@H]4CC=C5C(=O)C=CC(=O)[C@]5(C)[C@H]4CC[C@]123` [WITHAPHYSALIN L] showed an IC50 in series [1] of 0.65 µM.

`CC1=C(C)C(=O)O[C@@H]([C@]2(C)OC(O)[C@]34CC[C@H]5[C@@H](CC=C6[C@@H](O)C=CC(=O)[C@@]65C)[C@@H]3CC[C@H]24)C1` (some centres not stated) [WITHAPHYSALIN G]: in series [1], half-maximal inhibition (IC50) required 9.83 µM. Further, the Ratio in series [2] came out at 19.3.

In the case of `CC(=O)O[C@@H]1[C@H]2[C@@H]3CC[C@H]([C@@](C)(O)[C@H]4CC(C)=C(C)C(=O)O4)[C@@]3(C)CC[C@@H]2[C@@]2(C)C(=O)C=C[C@H](OC(C)=O)[C@]23O[C@H]13`, the IC50 in series [1] is 0.33 µM. Moreover, the Ratio in series [2] is 1.3.

For the molecule `CC(=O)O[C@@H]1O[C@@](C)([C@H]2CC(C)=C(C)C(=O)O2)[C@H]2CC[C@H]3[C@@H]4CC=C5[C@@H](OC(C)=O)C=CC(=O)[C@]5(C)[C@H]4CC[C@]123`, the midpoint of inhibition in series [1], the IC50, lay at 5.1 µM.

The molecule `CC1=C(C)[C@]2(OC1=O)[C@H](O)[C@@H](C)[C@]1(O)CC[C@H]3[C@@H]4C[C@@H](O)[C@@]5(Cl)CC=CC(=O)[C@]5(C)[C@H]4C[C@@]2(O)[C@@]31C` [JABOROSALACTONE 10] gave an IC50 in series [1] greater than 38 µM. Also, in series [2], the Ratio was greater than 5.2.

`CC1=C(C)C(=O)O[C@@H]([C@](C)(O)[C@H]2CC[C@H]3[C@@H]4[C@@H](O)[C@H]5O[C@]56[C@@H](O)C=CC(=O)[C@]6(C)[C@H]4CC[C@]23C)C1` displayed an IC50 in series [1] of 1.27 µM. Besides, in series [2], the Ratio amounted to 2.5.

As to `CC1=C(CO)C(=O)O[C@@H]([C@@H](C)[C@H]2CC[C@H]3[C@@H]4C[C@@H](O)[C@@]5(O)CC=CC(=O)[C@]5(C)[C@H]4CC[C@]23C)C1` [JABOROSALACTONE D], the IC50 in series [1] is greater than 42.3 µM. The Ratio in series [2] was greater than 1.7.

In the case of `CC1=C(C)C(=O)O[C@@H]([C@@H]2CO[C@@]3(O)C[C@H]4[C@@H](C[C@@H](O)[C@@]5(O)CC=CC(=O)[C@]45C)[C@@H]4CC[C@]2(O)[C@]43C)C1` [JABOROSALACTONE S], the IC50 in series [1] is greater than 39.8 µM.

`C[S+]([O-])CCCCN=C=S` (configuration not stated) [SULFORAPHANE]: the Ratio in series [2] came out at 23.9; in series [3], 1.1.
